Measured values taken from PubChem BioAssay.
Results filed as inconclusive are left out.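 The calls were made as follows, unless noted: active = viability at or below 27.92% in each of two runs, the all-compound median minus 4 SD; inconclusive = no clear call, values can overlap the other calls; inactive = the rest.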

Assays:
[1] = S. cerevisiae growth inhibition in permissive medium (OD615), pilot counter-assay for S. cerevisiae lifespan shortening project, permissive growth control (AID 705;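 active = growth inhibition above 25% in both replicates, a cutoff set 3 SD above the mean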); details: OD615, 24 h, at 10 µM, stronger effect = higher value
Procedure, shortened: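 System: engineered DeaD yeast; Medium: permissive raffinose/galactose medium; Compound dosing: 10 µM single dose, 0.25% DMSO; Incubation: 4 h cell pre-growth, 24 h exposure at 30 °C; Technique: OD at 615 nm; Evaluation: growth inhibition from lowered OD615 after 24 h.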

[2] = S. cerevisiae growth inhibition in restrictive medium, OD615, pilot screen, restrictive growth control, yeast lifespan reduction project (AID 706;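 active = growth inhibition above a set limit, 3 SD over mean compound inhibition, in both replicates, cut at about 43% in these data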;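 also: modified DeaD lifespan yeast strain shifted to restrictive glucose medium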); details: OD615, 48 h, at 10 µM, stronger effect = higher value
Procedure, shortened: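 Material: modified S. cerevisiae; buffer or medium: CSMM-D glucose medium; doses: one concentration, 10 µM final, 0.25% DMSO; incubation: 48 h compound exposure at 30 °C; detection: optical density at 615 nm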

[3] = doxorubicin toxicity protection in MRP-1 cells – H69AR cells, CellTiter-Glo, duplicate, MRP-1 activator project, pilot screen (AID 807;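 active = viability increase at or above a cutoff of the median across tested compounds plus 3 SD, cut at about 8.5% in these data, passing the limit was not always enough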;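 also: compound pretreatment 18-22 h then 72 h combined with doxorubicin; 0% = doxorubicin alone and 100% = vehicle without doxorubicin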); details: H69AR viability with doxorubicin, CellTiter-Glo luminescence; at 10 µM; stronger effect = higher value
[4] = viability of HCT116 without oncogenic beta-catenin – human colon tumor cells, pilot screen (AID 823;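 active = cell viability at or below a set limit in both duplicate runs, the limit being the all-compound median minus 4 SD, cut at about 23% in these data, passing the limit was not always enough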;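 also: 0% = wells killed by 20 µM Hyamine and 100% = untreated DMSO cell wells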); details: HCT116 beta-catenin knockout viability, CellTiter-Glo, 60 h; at 10 µM; stronger effect = lower value
[5] = viability of PTEN-null HCT116 cells – cell-based, HCT116 clonal line, CellTiter-Glo, pilot screen (AID 824); details: HCT116 PTEN-deleted viability, 60 h, at 10 µM, stronger effect = lower value;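 also: 0% = 20 µM Hyamine control and 100% = vehicle cell control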
[6] = RAM pathway blockade in budding yeast – dse1pr::URA3 reporter, 5-FOA selection, pilot screen (AID 869;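 active = inhibition over a set limit, the all-compound mean plus 3 SD, in both replicate runs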;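 also: 0% = DMSO wells with no growth and 100% = 10 µM 1-NA-PP1 with full growth; RAM network block rescues cells from 5-FOA so hits raise OD615 growth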); details: S. cerevisiae dse1pr::URA3 5-FOA growth, OD615, 2 d; at 10 µM; stronger effect = higher value; strain carries analog-sensitive mutant Cbk1 kinase
[7] = RAM signaling pathway blockade in yeast – S. cerevisiae, Pdr1DBD-CYC8 efflux-inhibited sensitized strain, primary screen (AID 1298;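 active = RAM network inhibition above 8.4% in each of two replicates, 3 SD over the compound average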;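 also: 0% = DMSO untreated cells without growth and 100% = 10 µM 1-NA-PP1 full growth; higher means more yeast growth rescued from 5-FOA killing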); details: S. cerevisiae cbk1-as DSE1-URA3 strain, 5-FOA growth OD615, 2 d; at 50 µM; stronger effect = higher value

CN(C)c1ccc(NC(=O)c2cccc(N3C(=O)CCC3=O)c2)cc1
inactive: growth inhibition [1] 5.53% | growth inhibition [2] 4.7% | viability increase [3] 1.36% | viability [4] 106% | viability [5] 100% | inhibition [6] -0.005% | RAM network inhibition [7] 4.75%

CC(=O)COC(=O)c1cccc(N2C(=O)C3C4C=CC(C4)C3C2=O)c1 (configuration not stated)
inactive: growth inhibition [1] -0.62% | growth inhibition [2] 8.06% | viability increase [3] -1.07% | viability [4] 105% | viability [5] 93.5% | inhibition [6] 1.27% | RAM network inhibition [7] 0.67%

COC(=O)CN(c1ccc(C(C)C)cc1)S(=O)(=O)c1c(C)[nH]c(=O)[nH]c1=O
inactive: growth inhibition [1] -0.6% | growth inhibition [2] 11.3% | viability increase [3] -2.38% | viability [4] 88.8% | viability [5] 94.6% | inhibition [6] 2.21% | RAM network inhibition [7] 2.71%

CC1CCCCN1CCNC(=O)c1cc2c(=O)n(C)c3ccccc3c2n1C (configuration not stated)
inactive: growth inhibition [1] -12.9% | growth inhibition [2] -9.04% | viability increase [3] -6.71% | viability [4] 78.9% | viability [5] 72.7% | inhibition [6] 2.5% | RAM network inhibition [7] 1.31%

COc1ccc(C)cc1NC(=O)c1ccoc1C
inactive: growth inhibition [1] -1.21% | growth inhibition [2] 4.09% | viability increase [3] 0.93% | viability [4] 99.5% | viability [5] 87.8% | inhibition [6] 0.62% | RAM network inhibition [7] 7.87%

CCn1ncc(C2=NOC(C(=O)Nc3c(C)nn(Cc4ccc(F)cc4)c3C)C2)c1C (configuration not stated)
inactive: growth inhibition [1] -7.87% | growth inhibition [2] -11.5% | viability increase [3] 0.42% | viability [4] 93.5% | viability [5] 88.7% | inhibition [6] 1.59% | RAM network inhibition [7] 1.41%

CCn1c(SCC(=O)NCCOc2ccccc2)nc2ccccc2c1=O
inactive: growth inhibition [1] -0.73% | growth inhibition [2] -21.3% | viability increase [3] -1.87% | viability [4] 93.8% | viability [5] 92.6% | inhibition [6] 1.08% | RAM network inhibition [7] 4.35%

O=c1c(N2CCOCC2)nsnc1N1CCOCC1
inactive: growth inhibition [1] 8.28% | growth inhibition [2] -6.26% | viability increase [3] -1.68% | viability [4] 106% | viability [5] 95.8% | inhibition [6] 0.59% | RAM network inhibition [7] -2%

CN(C)CCCN1C(=O)c2oc3ccc(F)cc3c(=O)c2C1c1cccnc1 (configuration not stated)
inactive: growth inhibition [1] 4.42% | growth inhibition [2] 7.96% | viability increase [3] -1.1% | viability [4] 107% | viability [5] 98.7% | inhibition [6] 2.9% | RAM network inhibition [7] 2.14%

CC(=O)C1=C(C)N=c2s/c(=C/c3ccc4c(c3)OCO4)c(=O)n2C1c1ccc(N(C)C)cc1 (configuration not stated)
inactive: growth inhibition [1] -9.92% | growth inhibition [2] -9.9% | viability increase [3] -1.24% | viability [4] 93.2% | viability [5] 89.5% | inhibition [6] 1.13% | RAM network inhibition [7] 4.19%

COc1cccc(N(CC(=O)NCc2cccnc2)S(C)(=O)=O)c1
inactive: growth inhibition [1] -11.3% | growth inhibition [2] -4.04% | viability increase [3] -1.47% | viability [4] 95.1% | viability [5] 94.6% | inhibition [6] 0.625% | RAM network inhibition [7] 3.01%

Cc1cc(NC(=O)c2ccccc2)sc1C
inactive: growth inhibition [1] -5.22% | growth inhibition [2] 3.02% | viability increase [3] -3.69% | viability [4] 70.7% | viability [5] 70% | inhibition [6] -1.59% | RAM network inhibition [7] -1.89%

Cc1ccnc(SCCn2c(N(C)Cc3ccccc3)nc3c2c(=O)n(C)c(=O)n3C)n1
inactive: growth inhibition [1] -15.3% | growth inhibition [2] -13% | viability increase [3] -0.84% | viability [4] 93.3% | viability [5] 88.7% | inhibition [6] -0.475% | RAM network inhibition [7] 5.55%

O=C(COc1ccc(Cl)cc1)OCC(=O)N1CCCC1
inactive: growth inhibition [1] -6.8% | growth inhibition [2] -26.8% | viability increase [3] -2.32% | viability [4] 94.5% | viability [5] 95.3% | inhibition [6] 1.44% | RAM network inhibition [7] 3.51%

CCOCCCNC(=O)C(NC(=O)CC1NC(=O)NC1=O)c1ccc(Cl)cc1 (configuration not stated)
inactive: growth inhibition [1] -4.46% | growth inhibition [2] 1.68% | viability increase [3] 0.89% | viability [4] 107% | viability [5] 96.1% | inhibition [6] 2.61% | RAM network inhibition [7] 1.81%

Cc1ccnc(N2C(=O)c3ccccc3C2Nc2ccc3c(c2)OCCO3)c1 (configuration not stated)
inactive: growth inhibition [1] -12.4% | growth inhibition [2] 3.42% | viability increase [3] 1.16% | viability [4] 99.7% | viability [5] 90.1% | inhibition [6] 0.135% | RAM network inhibition [7] 3.93%

Cc1cc(Nc2ccc(F)cc2F)n2ncnc2n1
inactive: growth inhibition [1] -1.61% | growth inhibition [2] 6.47% | viability increase [3] -1.6% | viability [4] 96.5% | viability [5] 97.8% | inhibition [6] 1.35% | RAM network inhibition [7] 1.04%

Cc1ccc(SCC(=O)NCC(C)C)cc1
inactive: growth inhibition [1] -0.86% | growth inhibition [2] 6.93% | viability increase [3] 0.66% | viability [4] 97.1% | viability [5] 102% | inhibition [6] 0.42% | RAM network inhibition [7] 0.68%

CCN1CCN(CCNC(=O)CS(=O)(=O)Cc2nc(-c3ccc(C)cc3)oc2C)CC1
inactive: growth inhibition [1] -13.7% | growth inhibition [2] -28.7% | viability increase [3] 0.44% | viability [4] 87.2% | viability [5] 93.7% | inhibition [6] 0.22% | RAM network inhibition [7] 3.16%

COc1ccccc1N1CCN(C(=O)c2cc3c(=O)n(C)c4ccccc4c3n2C)CC1
inactive: growth inhibition [1] -7.35% | growth inhibition [2] 3.62% | viability increase [3] 2.2% | viability [4] 67.3% | viability [5] 72% | inhibition [6] 0.125% | RAM network inhibition [7] -0.26%

COCCn1c(SCC(N)=O)nc2c(c1=O)SC(C)C2 (configuration not stated)
inactive: growth inhibition [1] -1.48% | growth inhibition [2] -3.57% | viability increase [3] 0.08% | viability [4] 99.4% | viability [5] 97% | inhibition [6] 1.84% | RAM network inhibition [7] 5.52%

Oc1c(C(c2ccc(F)cc2)N2CCc3ccccc3C2)sc2ncnn12 (configuration not stated)
inactive: growth inhibition [1] -5.9% | growth inhibition [2] -6.98% | viability increase [3] 4.08% | viability [4] 103% | viability [5] 91.7% | inhibition [6] 2.67% | RAM network inhibition [7] 3.09%

CCCn1c(CN2CCCCC2C)nc2c1c(=O)n(C)c(=O)n2C (configuration not stated)
inactive: growth inhibition [1] -7.96% | growth inhibition [2] -3.75% | viability increase [3] -0.39% | viability [4] 88.7% | viability [5] 83.9% | inhibition [6] 1.64% | RAM network inhibition [7] 8.45%

Cc1cc(Nc2cc(F)ccc2C)n2nc(C)nc2n1
inactive: growth inhibition [1] -12.4% | growth inhibition [2] -7.35% | viability increase [3] -2.3% | viability [4] 105% | viability [5] 95% | inhibition [6] 1.03% | RAM network inhibition [7] 6.29%

O=C(c1ccco1)N1CCN=C1SCc1cccc(Cl)c1
inactive: growth inhibition [1] -1.8% | growth inhibition [2] 14% | viability increase [3] 1.56% | viability [4] 87.3% | viability [5] 91.9% | inhibition [6] 0.89% | RAM network inhibition [7] 0.26%

O=C(Cn1nc(-c2ccccc2)ccc1=O)Nc1ccc(N2CCN(C(=O)c3ccccc3)CC2)cc1
inactive: growth inhibition [1] -10.1% | growth inhibition [2] -24.7% | viability increase [3] -1.77% | viability [4] 94.5% | viability [5] 87.3% | inhibition [6] 2.17% | RAM network inhibition [7] 8.82%

O=C1c2ccccc2C(=O)C1c1ccncc1
inactive: growth inhibition [1] 4.93% | growth inhibition [2] -1.51% | viability increase [3] -1.88% | viability [4] 92.6% | viability [5] 91.3% | inhibition [6] 0.79% | RAM network inhibition [7] -0.62%

O=C(Nc1cccc(Br)c1)c1cc2ccccc2o1
inactive: growth inhibition [1] -5.65% | growth inhibition [2] -7.8% | viability increase [3] -5% | viability [4] 65.5% | viability [5] 64.3% | inhibition [6] 0.03% | RAM network inhibition [7] 3.48%

O=C(Nc1ccc(OC(F)(F)F)cc1)c1cnc2n(c1=O)CCS2
inactive: growth inhibition [1] -14.9% | growth inhibition [2] -1.33% | viability increase [3] 2.36% | viability [4] 89.9% | viability [5] 79.1% | inhibition [6] 3.13% | RAM network inhibition [7] 4.63%

O=C(CCn1c(=O)oc2ccccc21)Nc1ccc2c(c1)OCCO2
inactive: growth inhibition [1] -3.18% | growth inhibition [2] -9.54% | viability increase [3] -3.68% | viability [4] 103% | viability [5] 96% | inhibition [6] 1.88% | RAM network inhibition [7] 3.61%

O=C1CCCCC(=O)N(c2ccccc2)c2ccccc21
inactive: growth inhibition [1] -9.64% | growth inhibition [2] -15% | viability increase [3] -3.3% | viability [4] 95.9% | viability [5] 95.6% | inhibition [6] 1.74% | RAM network inhibition [7] 5.34%

C=CCOc1cccc(C2c3c(oc4ccc(F)cc4c3=O)C(=O)N2CCCN2CCOCC2)c1 (configuration not stated)
inactive: growth inhibition [1] -4.2% | growth inhibition [2] 2.91% | viability increase [3] -5.54% | viability [4] 93% | viability [5] 93.5% | inhibition [6] -0.045% | RAM network inhibition [7] 1.42%

c1ccc(COc2nsnc2N2CCOCC2)cc1
inactive: growth inhibition [1] 6.21% | growth inhibition [2] 13.8% | viability increase [3] -1.67% | viability [4] 107% | viability [5] 86.5% | inhibition [6] 0.145% | RAM network inhibition [7] 1.41%

CC(C)CC(=O)Nc1ccc2oc(-c3cccnc3)nc2c1
inactive: growth inhibition [1] 2.48% | growth inhibition [2] 2.53% | viability increase [3] -1.73% | viability [4] 100% | viability [5] 94% | inhibition [6] 1.53% | RAM network inhibition [7] -0.72%

COc1cccc(C(=O)N2CCSC2=S)c1
inactive: growth inhibition [1] -10.4% | growth inhibition [2] 3.34% | viability increase [3] -0.12% | viability [4] 97% | viability [5] 97.5% | inhibition [6] 0% | RAM network inhibition [7] -1.3%

COc1ccc(NC(=O)C2=C(C)NC(=O)NC2c2cccc(OC)c2OC)c(OC)c1 (configuration not stated)
inactive: growth inhibition [1] -15.4% | growth inhibition [2] -22.3% | viability increase [3] 0.09% | viability [4] 103% | viability [5] 103% | inhibition [6] 0.405% | RAM network inhibition [7] -1.04%
